In general, IC50 refers to the concentration that gives 50% inhibition. Read a high IC50 as a need for much substance.

The target of assay [1] is Cyclooxygenase (Bos taurus) (UniProt O62664+O62698).
Assay [2] concerns the target T1, Polyunsaturated fatty acid 5-lipoxygenase (Rattus norvegicus, UniProt P12527).
T1 sequence (P12527 whole entry): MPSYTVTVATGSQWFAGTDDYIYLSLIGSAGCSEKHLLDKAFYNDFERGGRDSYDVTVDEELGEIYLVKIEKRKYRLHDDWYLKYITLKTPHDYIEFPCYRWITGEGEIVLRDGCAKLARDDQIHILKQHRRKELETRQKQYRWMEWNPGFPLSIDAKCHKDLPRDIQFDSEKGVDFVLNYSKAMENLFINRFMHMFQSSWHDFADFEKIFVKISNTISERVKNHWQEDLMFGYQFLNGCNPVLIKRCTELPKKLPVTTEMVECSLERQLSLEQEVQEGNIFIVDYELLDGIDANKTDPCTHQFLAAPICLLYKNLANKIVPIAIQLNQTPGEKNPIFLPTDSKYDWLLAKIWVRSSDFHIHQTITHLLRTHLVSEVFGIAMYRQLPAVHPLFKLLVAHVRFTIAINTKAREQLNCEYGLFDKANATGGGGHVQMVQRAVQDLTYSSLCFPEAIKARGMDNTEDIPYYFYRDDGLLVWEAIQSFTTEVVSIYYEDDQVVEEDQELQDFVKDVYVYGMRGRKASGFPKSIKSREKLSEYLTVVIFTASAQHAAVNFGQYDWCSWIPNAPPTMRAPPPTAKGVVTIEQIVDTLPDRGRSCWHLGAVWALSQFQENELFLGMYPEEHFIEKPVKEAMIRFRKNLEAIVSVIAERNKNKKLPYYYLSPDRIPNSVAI
The assay is described as follows: inhibitory activity against 5-lipoxygenase in rat basophilic leukemia cell line. It is filed as cell-based, RBL-1.

The nature of assay [3]: Inhibition of IL-1 beta biosynthesis in human monocytes. It is filed as functional, cell-based. The gist of the method:
(§1)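 Human blood monocytes were isolated by ficoll-hypaque then elutriation and plated at 2×10^6 cells/mL in RPMI 1640 + 5% FBS. Compound in DMSO was added at 10, 3, 1, 0.3 and 0.1 μM for 1 h. Cells were then stimulated with Salmonella typhimurium LPS for about 20 h. Supernatant IL-1 was measured by ELISA and viability by MTT.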

For assay [4], the target named is Interleukin-1 beta (Homo sapiens) (UniProt P01584). The assay is described as follows: Compound was evaluated for the inhibition of IL-1 beta release by human monocytes.
Interleukin-1 beta (Homo sapiens), sequence (P01584 whole entry, looked up): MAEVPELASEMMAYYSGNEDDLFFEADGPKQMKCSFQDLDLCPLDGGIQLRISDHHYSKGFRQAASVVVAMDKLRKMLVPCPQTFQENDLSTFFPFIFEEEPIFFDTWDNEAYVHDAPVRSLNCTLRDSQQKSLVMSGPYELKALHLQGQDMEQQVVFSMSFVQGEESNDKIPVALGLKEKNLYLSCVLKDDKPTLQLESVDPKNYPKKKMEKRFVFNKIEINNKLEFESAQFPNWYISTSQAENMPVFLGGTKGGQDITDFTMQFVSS
The target of assay [5] is T2, Polyunsaturated fatty acid 5-lipoxygenase (Rattus norvegicus) (UniProt P12527).
T2 sequence (whole entry): T1 sequence (P12527 whole entry)
The assay is described as follows: Compound was evaluated for the inhibition of 5-LO (lipoxygenase). It is filed as functional. In outline:
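Enzyme source was a 1000g supernatant of homogenized RBL-1 cells, dosed to give 3300–3800 dpm net 5-HETE (9–20 μg cell protein/assay). Compound in 5% DMSO/0.2 M Tris pH 8.5 was preincubated with enzyme for 5 min at 37 °C in pH 7.0 phosphate buffer (EDTA, gelatin, glutathione, CaCl2, indomethacin). Then 0.042 mM [14C]arachidonic acid (final) was added, 2 min. Duplicates; IC50 by linear regression over three concentrations.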

In assay [6] the test system is Crotalus adamanteus. The assay is described as follows: Compound was evaluated for the inhibition of PLA2. It is filed as functional.
Assay [7] has as its target T2, Polyunsaturated fatty acid 5-lipoxygenase (Rattus norvegicus).
Assay [8] relates to Crotalus adamanteus. The assay can be described thus: Compound was evaluated for the inhibition of, PLA2. The assay is classed as functional.
For assay [9], the species on record is Homo sapiens. The assay can be described thus: Compound was evaluated for the inhibition of, IL1-beta biosynthesis. The assay is classed as functional. In outline: as §1
Assay [10] has as its target T2, Polyunsaturated fatty acid 5-lipoxygenase (Rattus norvegicus). The source holds these as a separate data set.
The subject of assay [11] is Crotalus adamanteus. The assay is described as follows: Compound was evaluated for the inhibition of,PLA2. It is filed as functional.
For assay [12], the species on record is Homo sapiens. The assay can be described thus: Compound was evaluated for the inhibition of,IL-1beta biosynthesis. It is filed as functional. In outline: as §1

The structures appear in SMILES notation.

Consider `O=C(/C=C\N(O)Cc1ccccc1)c1ccc(Cl)cc1`, for which the ID50 is greater than 750 µM in [1], 2.1 µM in assay [4], 1.5 µM in assay [5] and greater than 1000 µM in assay [6]. In addition, the half-maximal inhibitory concentration (IC50) in assay [2] worked out at 1.5 µM; in assay [3], 2.1 µM. Compound `CC(=O)N(/C=C\C(=O)C(C)(C)C)OCc1ccccc1` came in with an IC50 in [2] greater than 25 µM. For the compound `O=C(/C=C\N(O)c1ccccc1)c1ccc2ccccc2c1`, in [2], it took 0.81 µM to reach half-maximal inhibition (IC50). In other words, the sub-micromolar range. The same measure, in the same setting: the value for `CCCCCCCCCCN(O)/C=C\C(=O)c1ccc(F)cc1` was 13 µM.

As for `O=C(/C=C\N(O)C1CCCCC1)c1ccc2ccccc2c1`, the IC50 in assay [2] is 2.6 µM; in assay [3] it was greater than 10 µM. In turn, `CC(=O)ON(C)/C=C\C(=O)c1ccc(Cl)cc1` gave a 50% inhibitory concentration (IC50) in assay [2] greater than 25 µM. Take `O=C(/C=C\N(O)Cc1ccc(Oc2ccccc2)cc1)C1CC1`: the IC50 in [2] is 1.4 µM; in [3], greater than 10 µM. In assay [2], `CC(C)(C)/C(O)=C/C=N/OCc1ccccc1` displayed an IC50 greater than 25 µM.

For `CN(O)/C=C\C(=O)c1ccc([N+](=O)[O-])cc1`, the concentration for half-maximal inhibition (IC50) in assay [2] was 1.5 µM; in [3], greater than 10 µM.

In the case of `O=C(/C=C\N(O)Cc1ccccc1)c1ccncc1`, the half-inhibitory concentration (IC50) came out at 2 µM in assay [2] and 8.9 µM in assay [3]. In [2], `CC(=O)ON(/C=C\C(=O)C(C)(C)C)Cc1ccccc1` registered a concentration for half-maximal inhibition (IC50) greater than 25 µM. For the compound `O=C(/C=C\N(O)Cc1ccccc1)c1ccc(F)cc1`, the ID50 is greater than 750 µM in [1], 2.8 µM in assay [4] and greater than 1000 µM in assay [6]. In assay [3], half-maximal inhibition (IC50) required 2.8 µM. In the case of `CC(=O)ON(/C=C\C(=O)c1ccc(F)cc1)Cc1ccccc1`, the values for the half-maximal inhibitory concentration (IC50) in assay [2] and in assay [3] were greater than 25 µM and greater than 10 µM, respectively.

Compound `CCc1c(N(O)/C=C\C(=O)c2ccc3ccccc3c2)ccc2ccccc12` returned an IC50 in assay [2] of 0.75 µM. This counts as sub-micromolar. As to `O=C(/C=C\N(O)Cc1ccc(-c2ccccc2)cc1)c1ccc(F)cc1`, the half-inhibitory concentration (IC50) in assay [2] was found to be 3 µM; in [3], 5.2 µM. In the case of `O=C(/C=C\N(O)Cc1ccc(-c2ccccc2)cc1)c1ccco1`, in [2], 3.1 µM corresponded to half-maximal inhibition (IC50). With `CC(C)(C)C(=O)/C=C\N(O)Cc1ccccc1`, the IC50 in assay [2] is 5 µM; in assay [3] it was greater than 10 µM. Compound `O=C(/C=C\NOCc1ccccc1)c1ccc(-c2ccccc2)cc1` came in with an IC50 in [2] greater than 25 µM. Take `O=C(/C=C\N(O)C1CCCCC1)c1ccc(F)cc1`: the half-maximal inhibitory concentration (IC50) was 0.27 µM in assay [2] and greater than 10 µM in assay [3]. On to `O=C(/C=C\N(O)Cc1ccccc1)c1ccc([N+](=O)[O-])cc1`, for which the concentration for half-maximal inhibition (IC50) in assay [2] is 2.5 µM; in assay [3], 1.7 µM. Compound `CC(=O)ON(C)/C=C\C(=O)c1ccc(OCc2ccccc2)cc1` had a half-inhibitory concentration (IC50) in [2] greater than 25 µM. As for `CC(=O)ON(/C=C\C(=O)c1ccc(Cl)cc1)Cc1ccccc1`, the half-inhibitory concentration (IC50) in [2] was greater than 25 µM; in assay [3], greater than 10 µM.

As to `COC(=O)/C=C\N(O)Cc1ccc(OCc2ccccc2)cc1`, in [2], the IC50 was found to be 4.8 µM. Take `O=C(/C=C\N(O)Cc1ccc(-c2ccccc2)cc1)C1CC1`: the 50% inhibitory concentration (IC50) in [2] is 1.2 µM; in assay [3], greater than 10 µM.

`O=C(/C=C\N(O)CCc1ccccc1)c1ccc(F)cc1`: the figures for the IC50 in assay [2] and in assay [3] were 0.12 µM and greater than 10 µM, respectively. Taken in the same sequence, the figures for `CC(=O)ON(/C=C\C(=O)c1ccc([N+](=O)[O-])cc1)Cc1ccccc1` were greater than 25 µM and greater than 10 µM. Regarding `O=C(/C=C\N(O)Cc1ccccc1)c1c(Cl)cccc1Cl`, the figures for the IC50 in assay [2] and in [3] were 1.7 µM and greater than 10 µM, respectively. In assay [2], `O=C(/C=C\N(O)Cc1ccc(OCc2ccccc2)cc1)C1CC1` showed an IC50 of 2.6 µM. Regarding `CON(/C=C\C(=O)c1ccc(F)cc1)Cc1ccccc1`, the IC50 is greater than 25 µM in assay [2] and greater than 10 µM in assay [3]. On to `CN(O)/C=C\C(=O)c1ccc(OCc2ccccc2)cc1` [listing 1 of 2 here], for which the IC50 in assay [2] was determined as 1.9 µM. `C/C(=C/N(C)O)C(=O)c1ccc(OCc2ccccc2)cc1` gave an IC50 in [2] of 8.9 µM. For `CN(O)/C=C\C(=O)Sc1ccc2ccccc2c1`, the half-maximal inhibitory concentration (IC50) in [2] was 0.24 µM; in assay [3], greater than 10 µM. `O=C(/C=C\N(O)Cc1ccccc1)c1ccc(-c2ccccc2)cc1`: the IC50 in [2] was determined as 0.25 µM; in [3], 3.6 µM. Taken in the same sequence, the figures for `O=C(/C=C\N(O)Cc1ccc2ccccc2c1)C1CC1` were 1.5 µM and 9.9 µM.

As to `COc1ccc(C(=O)/C(=C\N(C)O)c2ccc(OC)cc2)cc1`, the concentration for half-maximal inhibition (IC50) in assay [2] was greater than 25 µM. As for `O=C(/C=C\N(O)Cc1ccccc1)c1ccc(Cl)c(Cl)c1`, the concentration for half-maximal inhibition (IC50) in assay [2] was determined as 0.61 µM; in [3], 3.6 µM. As to `O=C(/C=C\NOCc1ccccc1)c1ccc(F)cc1`, the 50% inhibitory concentration (IC50) in assay [2] was greater than 25 µM. In the case of `CN(O)/C=C\C(=O)c1ccc2ccccc2c1`, the IC50 is 1.8 µM in [2] and greater than 10 µM in [3]. Take `CN(O)/C=C(\C(=O)c1ccccc1)c1ccccc1`: the IC50 in [2] is greater than 25 µM. In the case of `CN(O)/C=C\C(=O)c1ccc(OCc2ccccc2)cc1` [listing 2 of 2 here], the IC50 is 1.1 µM in assay [2] and greater than 10 µM in assay [3]. On the same counts, the results for `O=C(/C=C\N(O)Cc1ccc2ccccc2c1)c1ccc(F)cc1` are 0.4 µM and 7.7 µM. In assay [2], `O=C(/C=C\N(O)Cc1ccc(-c2ccccc2)cc1)c1cccs1` had a half-maximal inhibitory concentration (IC50) greater than 25 µM. For `O=C(/C=C\N(O)Cc1ccccc1)c1ccc2ccccc2c1`, 5.4 µM corresponded to half-maximal inhibition in assay [3] (IC50). `O=C(/C=C\N(O)Cc1ccc(-c2ccccc2)cc1)c1ccsc1` yielded a half-inhibitory concentration (IC50) in assay [2] of 3 µM. In the case of `C/C(=C/C(=O)c1ccc(F)cc1)N(O)Cc1ccccc1`, the IC50 in [2] is 0.25 µM. Same read-out and setting: the value for `CN(O)/C=C\C(=O)c1cc(C(F)(F)F)cc(C(F)(F)F)c1` was 0.91 µM. On to `COc1ccccc1C(=O)/C=C\N(Cc1ccccc1)OC`, for which the 50% inhibitory concentration (IC50) in assay [2] is greater than 25 µM.

Compound `CN(O)/C=C\C(=O)c1ccc(-c2ccccc2)cc1` gave an IC50 in assay [3] greater than 10 µM.

Consider `O=C(/C=C\N(O)c1ccccc1)c1ccc(F)cc1`, for which the IC50 is 0.2 µM in assay [2] and greater than 10 µM in [3]. In assay [2], `CN(O)/C=C\C(=O)c1ccc(OCc2ccccn2)cc1` returned an IC50 of 10 µM.

For the compound `CC(=O)ON(/C=C\C(=O)c1ccc(-c2ccccc2)cc1)Cc1ccccc1`, the half-maximal inhibitory concentration (IC50) in assay [2] was greater than 25 µM; in assay [3] it was greater than 10 µM.

For the compound `CSc1ccc(C(=O)/C(=C\N(C)O)c2ccc(F)cc2)cc1`, in [2], the concentration for half-maximal inhibition (IC50) was greater than 25 µM. With `COc1ccc2c(c1)c(CC(=O)O)c(C)n2C(=O)c1ccc(Cl)cc1`, the ID50 in [7] is greater than 25 µM; in assay [4] it was greater than 30 µM; in assay [6] it was greater than 1000 µM. For `CN(O)/C=C\C(=O)c1ccc(Cl)cc1`, the results for the IC50 in [2] and in assay [3] were 0.55 µM and greater than 10 µM, respectively. As to `CC(=O)ON(C)/C=C\C(=O)c1ccc([N+](=O)[O-])cc1`, the half-maximal inhibitory concentration (IC50) in assay [2] was greater than 25 µM.

As for `O=C1CCN(c2ccccc2)N1` [PHENIDONE], the ID50 is greater than 1000 µM in assay [8], greater than 30 µM in [9], 6.9 µM in assay [1] and 0.48 µM in assay [10]. In the case of `CC(c1cc2ccccc2s1)N(O)C(N)=O` (stereo unspecified) [ZILEUTON], the ID50 in assay [11] is greater than 1000 µM; in assay [12], greater than 30 µM; in [1], greater than 750 µM. `CN(O)/C=C\C(=O)c1ccc(F)cc1`: the IC50 in assay [2] was 5 µM; in assay [3], 5.5 µM.

In [2], `COc1ccccc1/C(O)=C/C=N/OCc1ccccc1` displayed an IC50 greater than 25 µM. For the compound `CC(=O)ON(C)/C=C\C(=O)c1ccc(-c2ccccc2)cc1`, the half-maximal inhibitory concentration (IC50) in assay [2] was greater than 25 µM.

For the origin of these results see ChEMBL document CHEMBL1125338, “Synthesis, chemical, and biological properties of vinylogous hydroxamic acids: dual inhibitors of 5-lipoxygenase and IL-1 biosynthesis” (J Med Chem, 1992).
